In ChEMBL document CHEMBL6134765, “Rapid identification of novel indolylarylsulfone derivatives as potent HIV-1 NNRTIs via miniaturized CuAAC click-chemistry-based combinatorial libraries” (RSC Med Chem, 2025):

How the values were obtained:
[1] = Cytotoxicity against human MT4 cells assessed as reduction in cell viability incubated for 5 days by MTT assay; type: toxicity, cell-based; details: time 5 day
How it was run: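 Mock-infected MT-4 cultures were read by MTT for cell viability. CC50 is the concentration that reduces viability by 50%.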

[2] = Selectivity index, ratio of CC50 for cytotoxicity against human MT4 cells to EC50 for antiviral activity against wild-type HIV-1 IIIB infected in human MT4 cells; type: toxicity, cell-based; details: read-out: Ratio CC50/EC50
How it was run: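 Selectivity index is calculated as CC50 (mock-infected MT-4, MTT) divided by EC50 (HIV-1 IIIB protection of MT-4, MTT).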

[3] = test system: Human immunodeficiency virus 1; assay: Antiviral activity against HIV-1 harboring F227L/V106A double mutant infected in human MT4 cells assessed as inhibition of virus induced cytotoxicity incubated for 5 days by spectrophometry based MTT assay; type: functional, organism-based; details: Human immunodeficiency virus 1, MT4, 120 h
How it was run: (§1)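 MT-4 cells (from Dr. N. Yamamoto, Yamaguchi University) infected with single-mutant (L100I, K103N, Y181C, Y188L, E138K) or double-mutant (F227L/V106A; RES056 = K103N/Y181C) HIV-1 strains. Protection against virus-induced cytotoxicity was read by the MTT method. EC50 is the concentration giving 50% protection of the cell cultures.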

[4] = test system: Human immunodeficiency virus 1; assay: Antiviral activity against HIV-1 harboring RES056 mutant infected in human MT4 cells assessed as inhibition of virus induced cytotoxicity incubated for 5 days by spectrophometry based MTT assay; type: functional, organism-based; details: Human immunodeficiency virus 1, MT4, 120 h; how it was run: as §1
[5] = test system: Human immunodeficiency virus 2; assay: Antiviral activity against HIV-2 ROD infected in human MT4 cells incubated for 5 days by spectrophotometry based MTT assay; type: functional, organism-based; details: Human immunodeficiency virus 2, ROD, MT4, 120 h
How it was run: (§2)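 MTT protection assay in MT-4 cells infected with HIV-1 IIIB or HIV-2 ROD. EC50 is the compound concentration giving 50% protection of the cultures against virus-induced cytotoxicity.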

[6] = test system: Human immunodeficiency virus 1; assay: Antiviral activity against HIV-1 harboring K103N mutant infected in human MT4 cells assessed as inhibition of virus induced cytotoxicity incubated for 5 days by spectrophometry based MTT assay; type: functional, organism-based; details: Human immunodeficiency virus 1, MT4, 120 h; how it was run: as §1
[7] = target: Human immunodeficiency virus type 1 reverse transcriptase (Human immunodeficiency virus 1) (UniProt Q72547); assay: Inhibition of recombinant HIV-1 reverse transcriptase at 0.66 mM incubated for 1 hr by ELISA relative to control
How it was run: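 Each library compound was tested directly as the crude click mixture (diluted in DMSO to 2 mM per well) against HIV-1 RT at 0.66 mM, using an ELISA-based RT kit following the kit protocol. Blank controls held DMSO, TBTA, CuSO4·5H2O and sodium ascorbate. Inhibition is expressed as a percentage.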

[8] = test system: Human immunodeficiency virus 1; assay: Antiviral activity against HIV-1 harboring E138K mutant infected in human MT4 cells assessed as inhibition of virus induced cytotoxicity incubated for 5 days by spectrophometry based MTT assay; type: functional, organism-based; details: Human immunodeficiency virus 1, MT4, 120 h; how it was run: as §1
[9] = test system: Human immunodeficiency virus 1; assay: Antiviral activity against HIV-1 harboring L100I mutant infected in human MT4 cells assessed as inhibition of virus induced cytotoxicity incubated for 5 days by spectrophometry based MTT assay; type: functional, organism-based; details: Human immunodeficiency virus 1, MT4, 120 h; how it was run: as §1
[10] = test system: Human immunodeficiency virus 1; assay: Antiviral activity against HIV-1 harboring Y181C mutant infected in human MT4 cells assessed as inhibition of virus induced cytotoxicity incubated for 5 days by spectrophometry based MTT assay; type: functional, organism-based; details: Human immunodeficiency virus 1, MT4, 120 h; how it was run: as §1
[11] = test system: Human immunodeficiency virus 1; assay: Antiviral activity against wild-type HIV-1 IIIB infected in human MT4 cells incubated for 5 days by spectrophometry based MTT assay; type: functional, organism-based; details: Human immunodeficiency virus 1, IIIB, MT4, 120 h; how it was run: as §2
[12] = test system: Human immunodeficiency virus 1; assay: Antiviral activity against HIV-1 harboring Y188L mutant infected in human MT4 cells assessed as inhibition of virus induced cytotoxicity incubated for 5 days by spectrophometry based MTT assay; type: functional, organism-based; details: Human immunodeficiency virus 1, MT4, 120 h; how it was run: as §1

Row | SMILES | CC50 at 120 h [1] [µM] | selectivity ratio [2] | EC50 [3] [µM] | EC50 [4] [µM] | EC50 [5] [µM] | EC50 [6] [µM] | inhibition [7] [%] | EC50 [8] [µM] | EC50 [9] [µM] | EC50 [10] [µM] | EC50 [11] [µM] | EC50 [12] [µM]
1 | Cc1cc(C#N)cc(C)c1Oc1nc(Nc2ccc(C#N)cc2)nc(N)c1Br [ETRAVIRINE] | > 6.33 | > 1640 | 0.018 | 0.038 | – | – | – | – | – | – | – | –
2 | Cc1cc(C)cc(S(=O)(=O)c2c(C(=O)NCc3cn(CCc4ccccc4)nn3)[nH]c3ccc(Cl)cc23)c1 | 162 | 1080 | 4.33 | > 4.69 | > 4.69 | 0.54 | > 85 | 0.87 | 1 | 2.51 | 0.15 | > 162
3 | Cc1cc(C)cc(S(=O)(=O)c2c(C(=O)NCc3cn(Cc4ccc5ccccc5c4)nn3)[nH]c3ccc(Cl)cc23)c1 | – | – | – | – | – | – | < 85 | – | – | – | – | –
4 | Cc1cc(C)cc(S(=O)(=O)c2c(C(=O)NCc3cn(-c4ccc(C(=O)O)cc4Cl)nn3)[nH]c3ccc(Cl)cc23)c1 | – | – | – | – | – | – | < 85 | – | – | – | – | –
5 | Cc1cc(C)cc(S(=O)(=O)c2c(C(=O)NCc3cn(-c4ccc5c(c4)OCO5)nn3)[nH]c3ccc(Cl)cc23)c1 | – | – | – | – | – | – | < 85 | – | – | – | – | –
6 | Cc1cc(C)cc(S(=O)(=O)c2c(C(=O)NCc3cn(-c4cc5ccccc5s4)nn3)[nH]c3ccc(Cl)cc23)c1 | – | – | – | – | – | – | < 85 | – | – | – | – | –
7 | Cc1cc(C)cc(S(=O)(=O)c2c(C(=O)NCc3cn(CC(=O)Nc4ccc(Br)cc4)nn3)[nH]c3ccc(Cl)cc23)c1 | 15.8 | 231 | 1.87 | > 15.8 | > 15.8 | 1.5 | > 85 | 0.15 | 0.38 | 0.54 | 0.068 | 4.08
8 | Cc1cc(C)cc(S(=O)(=O)c2c(C(=O)NCc3cn(Cc4ccc(C#N)cc4)nn3)[nH]c3ccc(Cl)cc23)c1 | – | – | – | – | – | – | < 85 | – | – | – | – | –
9 | Cc1cc(C)cc(S(=O)(=O)c2c(C(=O)NCc3cn(CC(=O)N4CCOCC4)nn3)[nH]c3ccc(Cl)cc23)c1 | – | – | – | – | – | – | < 85 | – | – | – | – | –
10 | COC(=O)CCCn1cc(CNC(=O)c2[nH]c3ccc(Cl)cc3c2S(=O)(=O)c2cc(C)cc(C)c2)nn1 | 206 | 5810 | 1.66 | > 206 | > 206 | 0.51 | > 85 | 0.05 | 0.27 | 0.58 | 0.035 | 9.04
11 | Cc1cc(C)cc(S(=O)(=O)c2c(C(=O)NCc3cn([C@H]4C[C@H](n5cc(C)c(=O)[nH]c5=O)O[C@@H]4CO)nn3)[nH]c3ccc(Cl)cc23)c1 (single isomer, unassigned) | – | – | – | – | – | – | < 85 | – | – | – | – | –
12 | Cc1cc(C)cc(S(=O)(=O)c2c(C(=O)NCc3cn(CC(=O)Nc4ccc(S(C)(=O)=O)cc4)nn3)[nH]c3ccc(Cl)cc23)c1 | – | – | – | – | – | – | < 85 | – | – | – | – | –
13 | CCOC(=O)Cn1cc(CNC(=O)c2[nH]c3ccc(Cl)cc3c2S(=O)(=O)c2cc(C)cc(C)c2)nn1 | > 236 | > 7330 | 1.7 | 204 | 226 | 0.34 | > 85 | 0.1 | 0.17 | 0.63 | 0.032 | 33.4
14 | Cc1cc(C)cc(S(=O)(=O)c2c(C(=O)NCc3cn(CCc4ccsc4)nn3)[nH]c3ccc(Cl)cc23)c1 | – | – | – | – | – | – | < 85 | – | – | – | – | –
15 | Nc1ccn([C@@H]2CS[C@H](CO)O2)c(=O)n1 [LAMIVUDINE] | > 87.2 | > 17 | – | – | – | – | – | – | – | – | – | 3.56
16 | Cc1cc(C)cc(S(=O)(=O)c2c(C(=O)NCc3cn(CCCc4ccccc4)nn3)[nH]c3ccc(Cl)cc23)c1 | 117 | 302 | 9.7 | > 117 | > 117 | 3.25 | > 85 | 1.39 | 1.87 | 2.71 | 0.39 | > 117
17 | Cc1cc(C)cc(S(=O)(=O)c2c(C(=O)NCc3cn(Cc4cccc(Cl)c4)nn3)[nH]c3ccc(Cl)cc23)c1 | – | – | – | – | – | – | < 85 | – | – | – | – | –
18 | Cc1cc(C)cc(S(=O)(=O)c2c(C(=O)NCc3cn(CC(=O)Nc4ccc(C(F)(F)F)cc4)nn3)[nH]c3ccc(Cl)cc23)c1 | 17 | 148 | > 17 | > 17 | > 17 | 1.72 | > 85 | 2.22 | 0.59 | > 7.41 | 0.11 | 0.4
19 | Cc1cc(C)cc(S(=O)(=O)c2c(C(=O)NCc3cn(CC(=O)N4CCCC4)nn3)[nH]c3ccc(Cl)cc23)c1 | – | – | – | – | – | – | < 85 | – | – | – | – | –
